Assay [1] relates to MCF7. Put plainly: Induction of apoptosis in human MCF7 cells assessed as chromosome fragmentation at 30 uM by fluorescent microscopy. It counts as functional, cell-based. The conditions noted are these: TDE = time-dependent effect.
Assay [2] deals with T1, Peroxisome proliferator-activated receptor gamma (Homo sapiens) (UniProt P37231).
T1 sequence (whole entry): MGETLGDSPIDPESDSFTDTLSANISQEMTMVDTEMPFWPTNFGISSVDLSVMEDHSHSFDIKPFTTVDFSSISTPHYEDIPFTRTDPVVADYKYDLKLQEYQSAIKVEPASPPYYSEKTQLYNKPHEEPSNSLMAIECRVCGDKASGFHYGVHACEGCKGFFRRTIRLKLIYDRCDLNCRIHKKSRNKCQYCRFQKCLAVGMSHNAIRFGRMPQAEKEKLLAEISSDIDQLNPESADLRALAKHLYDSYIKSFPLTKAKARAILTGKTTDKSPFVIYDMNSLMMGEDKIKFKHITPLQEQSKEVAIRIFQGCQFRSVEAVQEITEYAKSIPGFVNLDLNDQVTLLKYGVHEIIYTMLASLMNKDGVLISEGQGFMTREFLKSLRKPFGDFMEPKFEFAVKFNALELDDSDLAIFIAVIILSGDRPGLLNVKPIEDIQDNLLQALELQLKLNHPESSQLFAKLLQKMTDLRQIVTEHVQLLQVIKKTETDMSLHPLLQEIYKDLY
Kind of assay: Activation of GAL4 fused human PPARgamma ligand binding domain transfected in african green monkey CV1 cells at 10 uM by CAT reporter assay. It counts as cell-based. To be noted: CV-1.

Assay [3] has as its target T1, Peroxisome proliferator-activated receptor gamma (Homo sapiens). Put plainly: Activation of PPARgamma transfected in human MDA-MB-231 cells at 100 to 300 uM after 48 hrs by luciferase reporter gene assay. It counts as cell-based. The essentials:
(§1)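 MCF-7 or MDA-MB-231 cells grown in DMEM/F12 with 10% FCS at 37 °C, 5% CO2. Electroporated with pPPRE-aP2-tk-luc reporter (50 µg/mL) plus rat PPARγ construct pCMV-rPPARγ (10 µg/mL). Seeded 20,000 cells/well and left 20 h. Compound added in serum-free medium for 24 or 48 h. Cells lysed and luciferase read. Runs done in triplicate or quadruplicate.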

Assay [4] has the same target. Kind of assay: Activation of PPARgamma transfected in human MCF7 cells at 100 to 300 uM after 48 hrs by luciferase reporter gene assay. It counts as cell-based. The essentials:
as §1

In assay [5] the test system is MCF7. Kind of assay: Antiproliferative activity against human MCF7 cells at 10 uM up to 8 hrs by neutral red method. It counts as functional, cell-based. The gist of the method:
(§2)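 Short exposure: MCF-7 cells treated at 3, 10 or 30 µM for 1, 2, 4 or 8 h. Then washed twice with serum-free medium and grown 96 h in medium with 10% FCS, compound-free. Neutral red absorbance at 540 nm, corrected at 630 nm. Triplicate.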

Assay [6] addresses T1, Peroxisome proliferator-activated receptor gamma (Homo sapiens). Put plainly: Activation of PPARgamma transfected in human MCF7 cells at 10 uM after 48 hrs by luciferase reporter gene assay. It counts as cell-based. The essentials:
as §1
(In a reporter assay the amount or activity of a reporter protein is the signal.)

For assay [7], the system named is NCI-H1299. Put plainly: Activation of p21 promoter in human H1299 cells by reporter assay. It counts as functional, cell-based.
The subject of assay [8] is MCF7. Kind of assay: Induction of apoptosis in human MCF7 cells assessed as chromosome fragmentation at 10 uM after 16 hrs by fluorescent microscopy. It counts as functional, cell-based. The gist of the method:
(§3)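 MCF-7 cells seeded at 80,000/well on coverslips and grown 16 h. Compound added (10 µM final) in an equal volume of serum-free medium; 30 nM taxol as control. After 4, 8 or 16 h, cells fixed in MeOH, washed in PBS and mounted in DAPI. Fragmented nuclei scored by fluorescence at 400×.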

For assay [9], the system named is MCF7. Put plainly: Induction of apoptosis in human MCF7 cells assessed as chromosome fragmentation at 10 uM after 8 hrs by fluorescent microscopy. It counts as functional, cell-based. The gist of the method:
as §3

The test system of assay [10] is MCF7. Kind of assay: Antiproliferative activity against human MCF7 cells at 30 uM after 8 hrs by neutral red method. It counts as functional. The essentials: as §2
Assay [11] deals with T2, Peroxisome proliferator-activated receptor gamma (Homo sapiens, UniProt P37231).
T2 sequence (P37231 whole entry): T1 sequence (whole entry)
Kind of assay: Activation of PPARgamma transfected in human MCF7 cells by luciferase reporter gene assay. It counts as cell-based.

For assay [12], the system named is T47D. Kind of assay: Induction of apoptosis in human T47D cells assessed as chromosome fragmentation at 10 uM after 8 hrs by fluorescent microscopy.
Assay [13] has as its system MCF7. Kind of assay: Antiproliferative activity against human MCF7 cells by neutral red method. It counts as functional, cell-based. The gist of the method: (§4)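 MCF-7 cells plated as for the reporter assay (20,000/well, 20 h), then exposed 48 h to compound added in serum-free DMEM/F12. Viability read by neutral red uptake as absorbance at 540 nm, corrected at 630 nm. Triplicate, mean ± SD.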

Assay [14] concerns T47D. Put plainly: Induction of apoptosis in human T47D cells assessed as chromosome fragmentation at 10 uM after 16 hrs by fluorescent microscopy.
Assay [15] can be described thus: Inhibition of HDAC by cell-free enzyme assay.
Assay [16] addresses T1, Peroxisome proliferator-activated receptor gamma (Homo sapiens). Put plainly: Activation of PPARgamma transfected in human MCF7 cells at 10 uM by luciferase reporter gene assay. It counts as cell-based. The gist of the method:
as §1

Assay [17] relates to MCF7. Put plainly: Antiproliferative activity against human MCF7 cells at 10 uM after 48 hrs by neutral red method. It counts as functional. The gist of the method: as §4

The source made the active and inactive calls. The calls are words filed in the database; no cut-off is given here.

By AC50 is commonly meant the concentration giving half of the maximal activity seen. Usually EC50 stands for the concentration needed to bring the measured effect to its halfway point. By IC50 is commonly meant the concentration needed to halve the response being measured.

As to `CC(=O)O[C@H]1C(=O)[C@@]2(C)[C@H]([C@H](OC(=O)c3ccccc3)[C@]3(O)C[C@H](OC(=O)[C@H](O)[C@@H](NC(=O)c4ccccc4)c4ccccc4)C(C)=C1C3(C)C)[C@]1(OC(C)=O)CO[C@@H]1C[C@@H]2O`, in assay [1], the Activity entry is “tde”.
As for `CC1(COc2ccc(CC3SC(=O)NC3=O)cc2)CCCCC1` (configuration not stated), the outcome in assay [2] was Active.
Consider `COc1ccc2c(c1)c(CC(=O)O)c(C)n2C(=O)c1ccc(Cl)cc1`, for which the result in assay [3] and in assay [4] was inactive.
On to `O=C(NCCSSCCNC(=O)/C(Cc1ccc(O)c(Br)c1)=N/O)/C(Cc1ccc(O)c(Br)c1)=N/O` [PSAMMAPLIN A], for which the outcome in [5] was inactive. For the same compound, the result in assay [6], in [8], in [9], in assay [12], in assay [14] and in assay [16] was Active. Further, the activity in [7] was half-maximal at 7.5 µM (AC50). Also, the results for the Activity in assay [10] and in assay [17] were 36% and 62%, respectively. Also, the EC50 in [11] was found to be 5.7 µM. In addition, the IC50 stood at 5 µM in assay [13] and 0.0042 µM in assay [15].

The record behind these values is ChEMBL document CHEMBL1157307, “Bioassay for the identification of natural product-based activators of peroxisome proliferator-activated receptor-gamma (PPARgamma): the marine sponge metabolite psammaplin A activates PPARgamma and induces apoptosis in human breast tumor cells” (J Nat Prod, 2006).
